Screens deposited in PubChem by The Scripps Research Institute Molecular Screening Center.
Shown are actives, neighbours in structure and some others; about 2.7% of the full set was active somewhere.
pPAFAH inh: inhibitors of human plasma PAF acetylhydrolase (pPAFAH); inhibition, % at 3.39 µM; AID 463082; 1.5% of 330,000 active; recombinant pPAFAH, FP-rhodamine probe fluorescence polarization; Q13093;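 active means inhibition above the mean inhibition across the screen plus 3 SD, cut at about 25% in these data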;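 further: inhibitors block binding of the rhodamine activity-based probe so polarization drops; 0% = enzyme with DMSO and 100% = wells lacking pPAFAH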
PAFAH1B2 FP inh: inhibitors of human PAFAH1B2 | inhibition, % at 3.39 µM | recombinant PAFAH1B2, FP-rhodamine activity probe, fluorescence polarization | P68402 | 1.2% of 340,000 active;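 active means inhibition above the mean of all tested compounds plus 3 SD, cut at about 24% in these data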;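 further: 0% = enzyme with DMSO and 100% = wells lacking PAFAH1B2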
ASAP1 inh: inhibitors of human ASAP1 ArfGAP activity. Q9ULH1. ASAP1-stimulated ARF1 GTP hydrolysis, GDP FP detection. inhibition, % at 16.5 µM. 0.19% of 360,000 active; in the data active means inhibition above about 25%;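 further: 0% = vehicle with enzyme and substrate and 100% = no enzyme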
Target sequence (Q9ULH1 325-724 limits assumed): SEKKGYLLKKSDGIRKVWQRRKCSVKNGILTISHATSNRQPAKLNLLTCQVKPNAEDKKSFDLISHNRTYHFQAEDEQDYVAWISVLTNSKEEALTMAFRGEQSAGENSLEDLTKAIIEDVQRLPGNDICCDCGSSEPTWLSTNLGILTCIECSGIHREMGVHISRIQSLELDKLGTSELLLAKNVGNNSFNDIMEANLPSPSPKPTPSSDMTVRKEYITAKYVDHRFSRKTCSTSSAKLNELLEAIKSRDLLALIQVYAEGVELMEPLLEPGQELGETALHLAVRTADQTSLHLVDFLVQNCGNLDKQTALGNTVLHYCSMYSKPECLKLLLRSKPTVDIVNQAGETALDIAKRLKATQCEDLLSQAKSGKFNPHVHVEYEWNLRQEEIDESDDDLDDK
ARFGAP1 inhibitor: inhibitors of rat ARFGAP1. Q62848. Arfgap1-stimulated ARF1 GTP hydrolysis, GDP FP detection. inhibition, % at 16.5 µM. 0.26% of 360,000 active. AID 651572;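 active means inhibition above a per-plate limit, mean inhibition of low control wells plus 3 SD, cut at about 25% in these data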;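 further: 0% = DMSO wells with enzyme and 100% = wells lacking Arfgap1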
Target sequence (Q62848 1-136 limits assumed): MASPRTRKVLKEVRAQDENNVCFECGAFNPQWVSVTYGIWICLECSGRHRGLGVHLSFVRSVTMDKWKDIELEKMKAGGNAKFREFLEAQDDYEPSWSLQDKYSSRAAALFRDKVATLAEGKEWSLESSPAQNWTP
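Material: rat Arfgap1 GAP domain (His6, aa 1-136), purified enzyme. Also added: human ARF1(Δ1-17)-GTP substrate. Compound dosing: 16.5 µM single point, 1.26% DMSO. Timing: enzyme reaction 120 min at 25 °C after 20 min preincubation. Signal: GDP detection by fluorescence polarization. Read-out basis: percent inhibition of GAP-stimulated GDP formation, scaled between DMSO and no-Arfgap1 medians.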
PAFAH1B3 inh: inhibitors of human PAFAH1B3. Q15102. recombinant PAFAH1B3, FP-rhodamine probe, fluorescence polarization. inhibition, % at 3.39 µM. 0.28% of 340,000 active. AID 492972;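 active means inhibition above the screen-wide average of all tested compounds plus 3 SD, cut at about 25% in these data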;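 further: 0% = enzyme with DMSO only and 100% = wells lacking PAFAH1B3 protein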
PAFAH2 inh: PAFAH2 (human) inhibition; 0.99% of 340,000 active; inhibition, % at 3.39 µM; Q99487; recombinant PAFAH2, FP-rhodamine activity probe, fluorescence polarization;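 active means inhibition above the mean over all tested compounds plus 3 SD, cut at about 30% in these data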;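 further: inhibitors block probe labeling of enzyme so polarization drops; 0% = enzyme with DMSO and 100% = wells lacking PAFAH2 protein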
ARFGAP1 inh conf: confirmation of rat ARFGAP1 inhibitors. 30% of 890 active. shares compounds with ARFGAP1 inhibitor. AID 651608. inhibition, % at 16.5 µM. ARFGAP1-stimulated ARF1 GTP hydrolysis, GDP tracer FP;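 active means average inhibition over triplicates above the hit cutoff set in the earlier primary screen, cut at about 25% in these data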;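 further: 0% = Arfgap1 plus ARF1-GTP with DMSO and 100% = wells lacking Arfgap1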
Numbers without * were called inactive; / = no result given.

SMILES	pPAFAH inh	PAFAH1B2 FP inh	ASAP1 inh	ARFGAP1 inhibitor	PAFAH1B3 inh	PAFAH2 inh	ARFGAP1 inh conf
Cc1ccc(NC(=O)C2C3/C=C\CCCCC32)cc1C (stereo not drawn)	5.0	-3.5	9.4	44.2*	-8.3	0.4	-3.0
Cn1c(=O)c2c(nc(SCc3cccnc3)n2Cc2ccccc2)n(C)c1=O	6.3	6.2	-10.2	25.8*	11.2	-4.6	6.0
CCOC(=O)C1CCCN(CCC(=O)Nc2ccccc2C)C1 (stereo not drawn)	-4.6	5.9	6.8	25.8*	3.1	5.5	-5.8
O=C(NCc1cccnc1)c1ccc(S(=O)(=O)Nc2ccccc2)cc1	24.4	3.6	2.3	3.8	5.5	2.1	/
CCCCNC(=O)C[C@H]1C[C@@]2(C(=O)OC)C(=C[C@H](C(C)(C)C)O[C@@H]2C)N(Cc2ccccc2)C1=O	/	/	-4.2	-4.8	/	/	/
COc1ccc(NS(=O)(=O)c2ccc(C)c(C(=O)NCc3cccnc3)c2)cc1	6.8	-1.8	-9.8	-4.5	2.2	-4.6	/
COc1ccc(OC)c([N+](=O)[O-])c1C(N)=O	8.8	4.5	8.0	25.7*	10.9	0.2	-4.6
Cc1ccc(C(=O)Nc2ccc3c(c2)C(=O)NC3=O)cc1	-9.6	-6.7	13.2	25.2*	-14.3	-14.9	-3.2
O=C1c2ccccc2C2Cc3nnccc3CN12 (stereo not drawn)	/	/	-8.1	11.2	/	/	/
NS(=O)(=O)c1ccc(N/N=C/c2ccc(C(=O)O)cc2)c([N+](=O)[O-])c1	7.1	5.4	-1.5	11.5	5.3	-6.2	/
CC1(C(=O)Nc2cccc(Oc3ccccc3)c2)Cc2c(-c3ccc4c(c3)OCO4)ccnc2O1 (stereo not drawn)	/	/	6.5	7.3	/	/	/
COc1ccccc1C(=O)c1nc2ccccc2n1C	4.1	-0.6	-8.6	25.0*	9.2	7.2	-5.9
COc1ccc(NS(=O)(=O)c2ccc(Cl)c(NC(=O)c3ccccc3F)c2)cc1	7.0	-1.9	-1.4	11.1	1.3	1.2	/
Cc1cccc2nc(-c3cccc(NC(=O)c4ccc(Cl)cc4)c3)cn12	-2.0	-4.0	15.3	57.7*	-9.2	-17.7	24.4
O=C(Cc1c[nH]c2ccccc12)Nc1ccc(Nc2cccnc2)c(-c2cc(F)cc(F)c2)c1	/	/	4.6	25.1*	/	/	20.1
O=C1CCN(Cl)C(=O)N1Cl	/	/	7.5	25.9*	/	/	1.5
COc1ccc(-n2c(SCC(=O)Nc3nccs3)nc3sc4c(c3c2=O)CCN(C)C4)cc1	3.5	-3.0	9.1	25.1*	8.1	0.7	27.1*
CSc1ncc(C(=O)Nc2ccc(C(C)=O)cc2)c(-c2ccccc2)n1	-4.8	0.7	7.3	-10.3	0.6	-1.3	/
Cc1ccc(S(=O)(=O)Nc2ccc3c(c2)nc(CCN2CCN(c4ccccn4)CC2)n3C)cc1	2.0	11.8	5.9	5.2	0.7	-4.7	/
CCCCN(CC)CCNC(=O)c1cc2c(=O)[nH]c3ccc(C)cc3c2s1	0.4	4.8	0.9	29.3*	3.5	2.5	-4.3
O=C(/C=C/c1ccco1)Nc1ccc(N2CCCC2)cc1	8.4	5.3	12.5	26.4*	6.8	-8.8	-0.8
Brc1ccc2nc(-c3ccc(CN4CCC5(CC4)CNc4ccccc45)cc3)c(-c3ccccc3)nc2c1	/	/	4.8	25.6*	/	/	7.4
O=C(NCC(O)c1nc2ccccc2[nH]1)c1cc2ccccc2[nH]1 (stereo not drawn)	/	/	4.2	10.0	/	/	/
O=C(CCSc1nnc(-c2ccncc2)o1)Nc1ccccc1Cl	-1.4	-0.2	-2.2	29.1*	3.0	1.1	-7.4
O=C(Nc1ccc(CN2CCOCC2)cc1)c1ccc(-c2cc(Cl)ccc2Cl)o1	2.6	-16.5	12.9	36.8*	-12.2	-34.0	25.3*
SMILES	pPAFAH inh	PAFAH1B2 FP inh	ASAP1 inh	ARFGAP1 inhibitor	PAFAH1B3 inh	PAFAH2 inh	ARFGAP1 inh conf
C[C@@H]1C=CCCO[C@]12C(=O)N(CC1CC1)c1ccccc12	/	/	8.8	-4.0	/	/	/
Cc1ccc(OCC(O)CN2C(=O)NC(C)(C)C2=O)cc1 (stereo not drawn)	-3.2	1.6	-0.1	34.7*	3.7	2.7	-1.2
C=CCCC(=O)Nc1nc(C)c(-c2csc(Nc3cccc(OC)c3)n2)s1	11.0	3.2	1.1	9.3	14.6	6.5	/
Cc1ccc(/C=[N+](/C)[O-])cc1	7.3	6.1	-2.9	-10.1	7.1	2.8	/
CCOC(=O)NC(=O)CSc1ccc(S(=O)(=O)N2CCCCC2)cn1	4.6	8.1	4.1	0.8	4.1	-4.7	/
CCN(CC)C(=O)CN(c1cccc(C(F)(F)F)c1)S(C)(=O)=O	-3.4	0.6	6.5	30.8*	1.5	0.2	-6.1
O=C(CC(=O)Nc1ccccc1[N+](=O)[O-])Nc1ccccc1[N+](=O)[O-]	-2.8	0.6	0.1	20.2	1.4	0.8	/
CC(C)(C)c1ccc(NC(=O)COC(=O)C2=COCCO2)cc1	8.7	1.3	-13.3	0.6	8.0	22.0	/
O=C(COC(=O)c1ccccc1SCC(=O)N1CCCC1)NC1CCS(=O)(=O)C1 (stereo not drawn)	-1.8	-2.4	7.3	-2.6	-5.0	-2.0	/
CN1CCN(C(=O)c2cc(Cl)ccc2NC(=O)c2ccc(Cl)cc2Cl)CC1	-0.4	0.7	-3.0	3.7	8.6	5.7	/
COc1ccc(NC(=O)N/C=C/c2ccco2)cc1	8.3	5.6	-7.9	2.3	12.4	9.7	/
CCCC(=Nc1ccccc1)C1=C(O)C(C(=O)OC)C(C)(C)CC1=O (stereo not drawn)	2.4	1.2	5.6	2.4	1.3	-0.4	/
Cc1cc(NS(=O)(=O)c2ccc(NC(=S)NC(=O)c3cccc(S(=O)(=O)N(C)C)c3)cc2)no1	-1.9	1.8	14.9	29.4*	12.1	10.9	38.1*
Cc1ccc(CNC(=O)Cn2c(=O)c3sccc3n(Cc3ccc([N+](=O)[O-])cc3)c2=O)cc1	0.0	-11.6	22.4	36.3*	-8.0	-16.6	55.4*
CC1CCCN(c2cccc3c2S(=O)(=O)N([C@H](C)c2ccccc2)C[C@@H](COCc2ccccc2)O3)C1 (stereo partly drawn)	/	/	11.3	20.5	/	/	/
Cc1ccc(S(=O)(=O)N/N=C\c2cn(CC(N)=O)c3ccccc23)cc1	5.9	15.9	0.3	29.9*	4.5	0.9	-7.0
FC(F)Oc1ccc(NC(=S)NC23CC4CC(CC(C4)C2)C3)cc1	-1.0	13.3	-3.8	25.3*	7.3	10.5	8.4
CCCCCCCNC(=O)C1(CC2CC(c3cccc(Br)c3)=NO2)CCN(C(=O)OC(C)(C)C)CC1 (stereo not drawn)	7.1	-3.0	5.5	35.7*	9.8	-2.5	1.0
O=C(Nc1nnc(Cc2ccc([N+](=O)[O-])cc2)s1)Nc1ccccc1F	3.3	-5.9	-2.9	60.2*	-2.9	-6.6	19.0
